# ChEMBL document CHEMBL4002557, “Phenanthrenes from Juncus inflexus with Antimicrobial Activity against Methicillin-Resistant Staphylococcus aureus” (2016)
# The source made the active and inactive calls. The rule behind the calls is not given here.
# Columns and labels:
# Assay type in all cases: functional
# Staphylococcus aureus [1] = test: Antibacterial activity against methicillin-resistant Staphylococcus aureus ATCC 43300 at 10 mg/ml after 24 hrs by disk diffusion method; conditions: for zone of inhibition at 10000 µg/mL: ATCC 43300, 24 h, read-out: DIZ
# Summary of the method: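 Disk diffusion. Pure compounds were diluted to 10 mg/mL in DMSO, and 50 μL was loaded onto 6 mm sterile paper disks. Disks were placed on agar seeded with bacterial suspension (0.5 McFarland, (1−2) × 10^8 CFU/mL), with solvent as negative control. Incubation was 37 °C, 24 h, aerobic. Inhibition-zone diameter was measured including the disk. Done in triplicate.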
# Staphylococcus aureus [2] = test: Antibacterial activity against methicillin-resistant Staphylococcus aureus ATCC 43300 after 24 hrs by microdilution method; conditions: ATCC 43300, 24 h
# Summary of the method: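 Broth microdilution in 96-well plates. DMSO stocks (50 mg/mL) were serially diluted in Mueller-Hinton broth to final 2.5 mg/mL–4.9 μg/mL. Inoculum was 0.5 McFarland, (1−2) × 10^8 CFU/mL. Controls were sterility, DMSO/inoculum negative and vancomycin positive. Incubation was 37 °C, 24 h, aerobic. MIC was the lowest concentration with no visible growth. Run twice in triplicate.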
# Staphylococcus aureus [3] = test: Ratio of MIC for methicillin-sensitive Staphylococcus aureus in dark to MIC for methicillin-sensitive Staphylococcus aureus in presence of UVA irradiation
# Staphylococcus aureus [4] = test: Antibacterial activity against methicillin-resistant Staphylococcus aureus ATCC 43300 at 5 ug/disk after 24 hrs by disk diffusion method; conditions: ATCC 43300, 24 h, read-out: DIZ
structure (smiles),measurement,setting,value
C=C[C@@]1(C)C(=O)C2=C(C[C@H]1O)c1ccc(O)c(C)c1CC2,diameter of the inhibition zone (DIZ),Staphylococcus aureus [1],inactive
C=Cc1cc2c(cc1C)CCc1c-2ccc(O)c1C,diameter of the inhibition zone (DIZ),Staphylococcus aureus [1],inactive
C=CC1=C(C)C(=O)C=C2c3ccc(O)c(C)c3CC[C@]21O,zone of inhibition at 10000 µg/mL,Staphylococcus aureus [1],12 mm
same,MIC,Staphylococcus aureus [2],12.5 µg/mL
C=Cc1c(C)c(O)cc2c1-c1ccc(O)c(C)c1CC2,zone of inhibition at 10000 µg/mL,Staphylococcus aureus [1],12 mm
same,MIC,Staphylococcus aureus [2],25 µg/mL
same,Ratio,Staphylococcus aureus [3],2
COc1cc(-c2cc(=O)c3c(O)cc(O)cc3o2)ccc1O,diameter of the inhibition zone (DIZ),Staphylococcus aureus [1],inactive
C=Cc1cc(O)cc2c1-c1ccc(O)c(C)c1CC2 [EFFUSOL],Ratio,Staphylococcus aureus [3],16
C=Cc1cc2c(ccc3c(C)c(O)ccc32)cc1C,diameter of the inhibition zone (DIZ),Staphylococcus aureus [1],inactive
COC(C)c1cc(O)c(C)c2c1-c1ccc(O)c(C)c1CC2 (racemic),diameter of the inhibition zone (DIZ),Staphylococcus aureus [1],inactive
C=Cc1c(C)c(O)cc2c1-c1ccc(OC)c(CO)c1CC2,zone of inhibition at 10000 µg/mL,Staphylococcus aureus [1],7 mm
same,MIC,Staphylococcus aureus [2],100 µg/mL
C=Cc1c(C)c(O)cc2c1ccc1c(C)c(O)ccc12,zone of inhibition at 10000 µg/mL,Staphylococcus aureus [1],10 mm
same,MIC,Staphylococcus aureus [2],25 µg/mL
CN[C@H](CC(C)C)C(=O)N[C@H]1C(=O)N[C@@H](CC(N)=O)C(=O)N[C@H]2C(=O)N[C@H]3C(=O)N[C@H](C(=O)N[C@H](C(=O)O)c4cc(O)cc(O)c4-c4cc3ccc4O)[C@H](O)c3ccc(c(Cl)c3)Oc3cc2cc(c3O[C@@H]2O[C@H](CO)[C@@H](O)[C@H](O)[C@H]2O[C@H]2C[C@](C)(N)[C@H](O)[C@H](C)O2)Oc2ccc(cc2Cl)[C@H]1O [VANCOMYCIN],zone of inhibition at 5 µg/disc,Staphylococcus aureus [4],15.5 mm
Cc1cc2ccc3c(C)c(O)ccc3c2cc1[C@@H]1CC=Cc2c3c(c(C)c(O)c21)CCc1c-3ccc(O)c1C,diameter of the inhibition zone (DIZ),Staphylococcus aureus [1],inactive
C=Cc1c(C)c(O)cc2c1CCc1c-2ccc(O)c1C,diameter of the inhibition zone (DIZ),Staphylococcus aureus [1],inactive
C=Cc1c(C)c(O)cc2ccc3c(C)c(O)ccc3c12,diameter of the inhibition zone (DIZ),Staphylococcus aureus [1],inactive
